MIC data for four molecules are collected here from ChEMBL document CHEMBL1777788, “Synthesis and in vitro antimicrobial activities of new (cyano-NNO-azoxy)pyrazole derivatives” (2011).

Holding throughout (assay type): functional
Assay [1] has as its system Pichia kudriavzevii. The assay is described as follows: Antimicrobial activity against Candida krusei isolate 48 after 48 hrs by microdilution broth method. In general terms: Broth dilution looks for growth in wells or tubes with falling amounts of substance.
The subject of assay [2] is Nakaseomyces glabratus. In words: Antimicrobial activity against Candida glabrata isolate 32 after 48 hrs by microdilution broth method. As to conditions: isolate 32, 48 h. The method in brief:
(§1)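 Yeasts were grown overnight on Sabouraud dextrose agar at 35°C, suspended in water, and adjusted at 530 nm to McFarland 0.5 (approximately 1-5 x 10^6 CFU/ml). They were then diluted 1:100 and 1:20 in RPMI 1640 with 0.165 M MOPS and 2% glucose. Compound in DMSO was tested at ten concentrations, 0.25–256 mg/L, with incubation at 35°C. At 48 h, MIC was read spectrophotometrically as 50% turbidity reduction versus growth control.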

For assay [3], the system named is Candida parapsilosis. In words: Antimicrobial activity against Candida parapsilosis isolate 26 after 48 hrs by microdilution broth method. As to conditions: Lodderomyces parapsilosis, isolate 26, 48 h. In a few lines: as §1
For assay [4], the system named is Candida albicans. In words: Antimicrobial activity against Candida albicans isolate 31 after 48 hrs by microdilution broth method. As to conditions: isolate 31, 48 h. In a few lines:
as §1

In assay [5] the test system is Nakaseomyces glabratus. In words: Antimicrobial activity against Candida glabrata isolate 46 after 48 hrs by microdilution broth method. The method in brief:
as §1

The subject of assay [6] is Cryptococcus deneoformans. In words: Antimicrobial activity against Cryptococcus neoformans var. neoformans isolate 27 after 48 hrs by microdilution broth method. As to conditions: isolate 27, 48 h. The method in brief: as §1
Assay [7] relates to Pichia kudriavzevii. In words: Antimicrobial activity against Candida krusei ATCC 6258 after 48 hrs by microdilution broth method. The note with it: ATCC 6258, 48 h.
In assay [8] the test system is Nakaseomyces glabratus. In words: Antimicrobial activity against Candida glabrata isolate 30 after 48 hrs by microdilution broth method. In a few lines: as §1
The subject of assay [9] is Candida albicans. In words: Antimicrobial activity against Candida albicans ATCC 90028 after 48 hrs by microdilution broth method. As to conditions: ATCC 90028, 48 h. In a few lines:
(§2)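 Yeasts grown overnight on Sabouraud dextrose agar at 35°C, suspended in sterile water, and adjusted to McFarland 0.5 at 530 nm (about 1-5 x 10^6 CFU/ml), then diluted 1:100 and 1:20 in RPMI 1640 with 0.165 M MOPS and 2% glucose. Compound in DMSO tested at ten concentrations, 0.25-256 mg/L, at 35°C. MIC read spectrophotometrically at 48 h as 50% turbidity reduction versus growth control.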

Assay [10] concerns Candida parapsilosis. In words: Antimicrobial activity against Candida parapsilosis ATCC 22019 after 48 hrs by microdilution broth method. The note with it: Lodderomyces parapsilosis, ATCC 22019, 48 h. The method in brief: as §1
For assay [11], the system named is Candida parapsilosis. The assay is described as follows: Antimicrobial activity against Candida parapsilosis isolate 39 after 48 hrs by microdilution broth method. As to conditions: Lodderomyces parapsilosis, isolate 39, 48 h. The method in brief:
as §2

Assay [12] deals with Candida tropicalis. The assay is described as follows: Antimicrobial activity against Candida tropicalis isolate 15 after 48 hrs by microdilution broth method. The note with it: isolate 15, 48 h. In a few lines: as §1
In assay [13] the test system is Candida parapsilosis. The assay is described as follows: Antimicrobial activity against Candida parapsilosis isolate 19 after 48 hrs by microdilution broth method. As to conditions: Lodderomyces parapsilosis, isolate 19, 48 h. In a few lines:
as §1

The test system of assay [14] is Cryptococcus deneoformans. In words: Antimicrobial activity against Cryptococcus neoformans var. neoformans isolate 14 after 48 hrs by microdilution broth method. The note with it: isolate 14, 48 h. In a few lines:
as §1

For assay [15], the system named is Candida tropicalis. In words: Antimicrobial activity against Candida tropicalis isolate 11 after 48 hrs by microdilution broth method. As to conditions: isolate 11, 48 h. The method in brief: as §1
Assay [16] has as its system Pichia kudriavzevii. The assay is described as follows: Antimicrobial activity against Candida krusei isolate 31 after 48 hrs by microdilution broth method. The note with it: isolate 31, 48 h. The method in brief: as §1
Assay [17] concerns Nakaseomyces glabratus. The assay is described as follows: Antimicrobial activity against Candida glabrata isolate 49 after 48 hrs by microdilution broth method. In a few lines: as §1
For assay [18], the system named is Cryptococcus deneoformans. The assay is described as follows: Antimicrobial activity against Cryptococcus neoformans var. neoformans isolate 30 after 48 hrs by microdilution broth method. The note with it: isolate 30, 48 h. The method in brief:
as §1

Assay [19] relates to Candida tropicalis. The assay is described as follows: Antimicrobial activity against Candida tropicalis isolate 33 after 48 hrs by microdilution broth method. As to conditions: isolate 33, 48 h. The method in brief: as §1
In assay [20] the test system is Cryptococcus deneoformans. In words: Antimicrobial activity against Cryptococcus neoformans var. neoformans isolate 25 after 48 hrs by microdilution broth method. The note with it: isolate 25, 48 h. The method in brief: as §1
For assay [21], the system named is Candida albicans. In words: Antimicrobial activity against Candida albicans isolate 47 after 48 hrs by microdilution broth method. The note with it: isolate 47, 48 h. In a few lines: as §1
For assay [22], the system named is Candida albicans. The assay is described as follows: Antimicrobial activity against Candida albicans isolate 48 after 48 hrs by microdilution broth method. As to conditions: isolate 48, 48 h. In a few lines:
as §1

In assay [23] the test system is Pichia kudriavzevii. In words: Antimicrobial activity against Candida krusei isolate 43 after 48 hrs by microdilution broth method.
Assay [24] deals with Candida tropicalis. In words: Antimicrobial activity against Candida tropicalis isolate 22 after 48 hrs by microdilution broth method. The note with it: isolate 22, 48 h. The method in brief: as §1

In brackets after ≈: the same amount, converted by molar mass.

For orientation: MIC means the smallest concentration in the dilution series that meets the test's criterion for growth inhibition. Read a high MIC as a less susceptible organism. As to `Cc1c(/[N+]([O-])=N/C(N)=O)c(-c2cccs2)nn1C`, the MIC was above 128 µg/mL in the assay on Pichia kudriavzevii [1]; above 128 µg/mL in the assay on Nakaseomyces glabratus [2]; above 128 µg/mL in the assay with Candida parapsilosis [3]; above 128 µg/mL against Candida albicans [4]; above 128 µg/mL against Nakaseomyces glabratus [5]; 64 µg/mL (≈ 241 µM) in [6]. Also, the MIC in the assay with Pichia kudriavzevii [7], against Nakaseomyces glabratus [8], against Candida albicans [9], against Candida parapsilosis [10], against Candida parapsilosis [11] and against Candida tropicalis [12] was above 128 µg/mL throughout. In addition, the MIC in the assay on Candida parapsilosis [13] is above 128 µg/mL; in assay [14], 64 µg/mL (≈ 241 µM); in the assay on Candida tropicalis [15], above 128 µg/mL; in the assay on Pichia kudriavzevii [16] it was above 128 µg/mL; against Nakaseomyces glabratus [17], above 128 µg/mL; in assay [18], 128 µg/mL (≈ 482 µM). The MIC with Candida tropicalis [19] is above 128 µg/mL; in [20], 128 µg/mL (≈ 482 µM); in the assay on Candida albicans [21] it was above 128 µg/mL; against Candida albicans [22], above 128 µg/mL; against Pichia kudriavzevii [23] it was above 128 µg/mL; against Candida tropicalis [24], above 128 µg/mL.
As to `Cc1nn(C)c(-c2cccs2)c1/[N+]([O-])=N/C#N`, the MIC was determined as 2 µg/mL (≈ 8.09 µM) with Pichia kudriavzevii [1]; 2 µg/mL (≈ 8.09 µM) with Nakaseomyces glabratus [2]; 16 µg/mL (≈ 64.7 µM) in the assay on Candida parapsilosis [3]; 4 µg/mL (≈ 16.2 µM) in the assay with Candida albicans [4]; 2 µg/mL (≈ 8.09 µM) against Nakaseomyces glabratus [5]; 0.25 µg/mL (≈ 1.01 µM) in [6]. Moreover, the MIC against Pichia kudriavzevii [7] turned out to be 1 µg/mL (≈ 4.04 µM); in the assay with Nakaseomyces glabratus [8], 2 µg/mL (≈ 8.09 µM); with Candida albicans [9] it was 4 µg/mL (≈ 16.2 µM); in the assay on Candida parapsilosis [10] it was 32 µg/mL (≈ 129 µM); against Candida parapsilosis [11], 16 µg/mL (≈ 64.7 µM); in the assay with Candida tropicalis [12], 64 µg/mL (≈ 259 µM). Besides, the MIC in the assay with Candida parapsilosis [13] is 32 µg/mL (≈ 129 µM); in assay [14], 0.25 µg/mL (≈ 1.01 µM); with Candida tropicalis [15], 32 µg/mL (≈ 129 µM); in the assay on Pichia kudriavzevii [16], 1 µg/mL (≈ 4.04 µM); in the assay on Nakaseomyces glabratus [17], 2 µg/mL (≈ 8.09 µM); in assay [18], 0.5 µg/mL (≈ 2.02 µM). In addition, the MIC amounted to 32 µg/mL (≈ 129 µM) in the assay with Candida tropicalis [19]; 0.5 µg/mL (≈ 2.02 µM) in [20]; 4 µg/mL (≈ 16.2 µM) against Candida albicans [21]; 4 µg/mL (≈ 16.2 µM) in the assay on Candida albicans [22]; 1 µg/mL (≈ 4.04 µM) in the assay on Pichia kudriavzevii [23]; 32 µg/mL (≈ 129 µM) in the assay on Candida tropicalis [24].
Take `Cc1c(/[N+]([O-])=N/C#N)c(-c2ccco2)nn1C`: the MIC in the assay with Pichia kudriavzevii [1] was determined as 2 µg/mL (≈ 8.65 µM); against Nakaseomyces glabratus [2], 2 µg/mL (≈ 8.65 µM); with Candida parapsilosis [3], 8 µg/mL (≈ 34.6 µM); in the assay on Candida albicans [4] it was 2 µg/mL (≈ 8.65 µM); in the assay with Nakaseomyces glabratus [5], 1 µg/mL (≈ 4.32 µM); in assay [6] it was 0.25 µg/mL (≈ 1.08 µM). Besides, the MIC in the assay with Pichia kudriavzevii [7] stood at 1 µg/mL (≈ 4.32 µM); in the assay with Nakaseomyces glabratus [8], 1 µg/mL (≈ 4.32 µM); against Candida albicans [9], 1 µg/mL (≈ 4.32 µM); in the assay with Candida parapsilosis [10], 32 µg/mL (≈ 138 µM); with Candida parapsilosis [11], 16 µg/mL (≈ 69.2 µM); against Candida tropicalis [12], 128 µg/mL (≈ 554 µM). Further, the MIC in the assay on Candida parapsilosis [13] is 64 µg/mL (≈ 277 µM); in [14], 0.25 µg/mL (≈ 1.08 µM); in the assay with Candida tropicalis [15], 32 µg/mL (≈ 138 µM); against Pichia kudriavzevii [16], 1 µg/mL (≈ 4.32 µM); against Nakaseomyces glabratus [17] it was 1 µg/mL (≈ 4.32 µM); in [18], 0.25 µg/mL (≈ 1.08 µM). The MIC with Candida tropicalis [19] was found to be 128 µg/mL (≈ 554 µM); in assay [20], 0.25 µg/mL (≈ 1.08 µM); with Candida albicans [21], 4 µg/mL (≈ 17.3 µM); with Candida albicans [22], 4 µg/mL (≈ 17.3 µM); with Pichia kudriavzevii [23] it was 2 µg/mL (≈ 8.65 µM); against Candida tropicalis [24], 128 µg/mL (≈ 554 µM).
Take `Cc1ccc(S(=O)(=O)/N=[N+](\[O-])c2c(-c3cccs3)nn(C)c2C)cc1`: the MIC against Pichia kudriavzevii [1] was above 128 µg/mL; with Nakaseomyces glabratus [2], above 128 µg/mL; against Candida parapsilosis [3], above 128 µg/mL; against Candida albicans [4] it was above 128 µg/mL; in the assay with Nakaseomyces glabratus [5], above 128 µg/mL; in [6], 64 µg/mL (≈ 170 µM). For the same molecule, the MIC in the assay on Pichia kudriavzevii [7], against Nakaseomyces glabratus [8], against Candida albicans [9], in the assay on Candida parapsilosis [10], with Candida parapsilosis [11] and in the assay on Candida tropicalis [12] was above 128 µg/mL each time. The MIC in the assay with Candida parapsilosis [13] was above 128 µg/mL; in assay [14], 64 µg/mL (≈ 170 µM); against Candida tropicalis [15] it was above 128 µg/mL; in the assay on Pichia kudriavzevii [16], above 128 µg/mL; in the assay with Nakaseomyces glabratus [17], above 128 µg/mL; in [18], 128 µg/mL (≈ 340 µM). Further, the MIC against Candida tropicalis [19] was above 128 µg/mL; in assay [20] it was 128 µg/mL (≈ 340 µM); against Candida albicans [21] it was above 128 µg/mL; against Candida albicans [22] it was above 128 µg/mL; in the assay on Pichia kudriavzevii [23] it was above 128 µg/mL; against Candida tropicalis [24] it was above 128 µg/mL.
